Data from ChEMBL document CHEMBL4184296, “Novel inhibitors of Staphylococcus aureus RnpA that synergize with mupirocin” (Bioorg Med Chem Lett, 2018).
Values after ≈ are worked out from the molar mass of the structure shown.

Key:
[1] = Inhibition of Staphylococcus aureus RnpA/RnpB-mediated tRNA cleavage after 15 mins by ethidium bromide staining based polyacrylamide gel electrophoresis
Summary of the method: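 RNase P reconstituted from equimolar S. aureus RnpA and rnpB; inhibition of in vitro tRNA maturation (cleavage) measured.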

HepG2 = assay: Cytotoxicity against human HepG2 cells assessed as reduction in cell viability after 24 hrs by MTT assay; type: cell-based; details: hepg2, 24 h
Summary of the method: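 Human HepG2 hepatocytes; overt cytotoxicity measured by MTT method. Value reported as the lowest concentration causing cytotoxicity.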

Staphylococcus aureus [2] = assay: Antibacterial activity against Staphylococcus aureus UAMS-1 after 18 hrs by Mueller-Hinton broth analysis; type: functional; details: UAMS-1, 18 h
Summary of the method: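 S. aureus UAMS-1, a methicillin-sensitive osteomyelitis clinical isolate, tested by CLSI broth method in 96-well format. MIC taken as the lowest compound concentration with no visible growth.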

Staphylococcus aureus [3] = assay: Potentiation of mupirocin-induced antibacterial activity against Staphylococcus aureus UAMS-1 assessed as fractional inhibitory concentration index at 4 ug/ml by checkerboard assay; type: functional
Summary of the method: (§1)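 Checkerboard assay: wells seeded with 1 × 10^5 CFU ml-1 S. aureus UAMS-1. Test compound in 2-fold steps (0, 0.5, 1, 2, 4, 8, 16, 32 µg/mL) crossed with mupirocin (0, 0.03125, 0.0625, 0.125 µg/mL). Plates incubated 18 h at 37 °C, then growth read. FICI = (MIC compound combined / MIC alone) + (MIC mupirocin combined / MIC mupirocin alone).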

Staphylococcus aureus [4] = assay: Potentiation of mupirocin-induced antibacterial activity against Staphylococcus aureus UAMS-1 assessed as mupirocin MIC at 4 ug/ml by checkerboard assay (reference value: 0.125 microg/ml); type: functional; summary of the method: as §1
Staphylococcus aureus [5] = assay: Potentiation of mupirocin-induced antibacterial activity against Staphylococcus aureus UAMS-1 assessed as mupirocin MIC at 8 ug/ml by checkerboard assay (reference value: 0.125 microg/ml); type: functional; summary of the method: as §1
Staphylococcus aureus [6] = assay: Potentiation of mupirocin-induced antibacterial activity against Staphylococcus aureus UAMS-1 assessed as fractional inhibitory concentration index at 8 ug/ml by checkerboard assay; type: functional; summary of the method: as §1
Staphylococcus aureus [7] = assay: Potentiation of mupirocin-induced antibacterial activity against Staphylococcus aureus UAMS-1 assessed as fractional inhibitory concentration index at 0.5 ug/ml by checkerboard assay; type: functional; summary of the method: as §1
Staphylococcus aureus [8] = assay: Potentiation of mupirocin-induced antibacterial activity against Staphylococcus aureus UAMS-1 assessed as fractional inhibitory concentration index at 16 ug/ml by checkerboard assay; type: functional; summary of the method: as §1
[9] = biological target: T1, Ribonuclease P protein component (Staphylococcus aureus, UniProt P0A0H5); assay: Inhibition of Staphylococcus aureus RnpA-mediated mRNA degradation after 15 to 30 mins by ethidium bromide staining based agarose gel electrophoresis
T1 sequence (P0A0H5 whole entry): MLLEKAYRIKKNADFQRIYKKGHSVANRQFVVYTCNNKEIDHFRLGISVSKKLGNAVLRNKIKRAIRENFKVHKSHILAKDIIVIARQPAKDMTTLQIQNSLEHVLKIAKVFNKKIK
Summary of the method: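 Recombinant S. aureus RnpA (≥97% purity) tested for inhibition of in vitro mRNA degradation.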

Staphylococcus aureus [10] = assay: Potentiation of mupirocin-induced antibacterial activity against Staphylococcus aureus UAMS-1 assessed as mupirocin MIC at 2 ug/ml by checkerboard assay (reference value: 0.125 microg/ml); type: functional; summary of the method: as §1
Staphylococcus aureus [11] = assay: Potentiation of mupirocin-induced antibacterial activity against Staphylococcus aureus UAMS-1 assessed as mupirocin MIC at 1 ug/ml by checkerboard assay (reference value: 0.125 microg/ml); type: functional; summary of the method: as §1
Staphylococcus aureus [12] = assay: Potentiation of mupirocin-induced antibacterial activity against Staphylococcus aureus UAMS-1 assessed as fractional inhibitory concentration index at 1 ug/ml by checkerboard assay; type: functional; summary of the method: as §1

SMILES | IC50 [1] [µM] | MTC (HepG2) [µg/mL] | MIC (Staphylococcus aureus [2]) [µg/mL] | IC50 [9] [µM] | other results
CC(C)c1ccc(OCC(=O)NNC(=S)NC(=O)c2nc3ccccc3[nH]2)cc1 | 90 | 512 | – | – | –
CC(C)c1ccc(OCC(=O)NNC(=S)NC(=O)c2cc3cc(Cl)ccc3[nH]2)cc1 | 100 | 256 | – | – | –
CC(C)c1ccc(OCC(=O)NNC(=S)NC(=O)c2ccco2)cc1 | 140 | > 128 | 16 (≈ 44.3 µM) | – | fractional inhibitory concentration index (FICI) (Staphylococcus aureus [3]): 0.49; MIC (Staphylococcus aureus [4]): 0.0625 µg/mL
CC(C)c1ccc(OCC(=O)NNC(=S)NC(=O)c2ccccn2)cc1 | 1 | > 128 | – | – | MIC (Staphylococcus aureus [5]): 0.0625 µg/mL; fractional inhibitory concentration index (FICI) (Staphylococcus aureus [6]): 0.5; fractional inhibitory concentration index (FICI) (Staphylococcus aureus [7]): 0.516; fractional inhibitory concentration index (FICI) (Staphylococcus aureus [8]): 0.625
COc1ccc2cc(C(=O)NC(=S)NNC(=O)COc3ccc(C(C)C)cc3)[nH]c2c1 | – | > 512 | > 256 | 50 | –
CC(C)c1ccc(OCC(=O)NNC(=S)NC(=O)c2cc3ccccc3o2)cc1 | 1 | > 128 | 32 (≈ 77.8 µM) | – | fractional inhibitory concentration index (FICI) (Staphylococcus aureus [3]): 0.25; MIC (Staphylococcus aureus [5]): 0.0312 µg/mL; fractional inhibitory concentration index (FICI) (Staphylococcus aureus [7]): 0.508
CC(C)c1ccc(OCC(=O)NNC(=S)NC(=O)c2ccc[nH]2)cc1 | 25 | 16 | 16 (≈ 44.4 µM) | > 250 | –
CC(C)c1ccc(OCC(=O)NNC(=S)NC(=O)c2ccncc2)cc1 | 150 | > 512 | – | – | –
CC(C)c1ccc(OCC(=O)NNC(=S)NC(=O)/C=C/c2cc3ccccc3o2)cc1 | 26 | 256 | > 256 | – | –
CC(C)c1ccc(OCC(=O)NNC(=S)NC(=O)c2ccccc2)cc1 | 350 | 512 | 64 (≈ 172 µM) | > 500 | –
CC(C)c1ccc(OCC(=O)NNC(=S)NC(=O)c2cc3cc(F)ccc3[nH]2)cc1 | < 50 | 256 | – | < 50 | –
CC(C)c1ccc(OCC(=O)NNC(=S)NC(=O)c2ccoc2)cc1 | 150 | 16 | – | 250 | –
COc1ccc2[nH]c(C(=O)NC(=S)NNC(=O)COc3ccc(C(C)C)cc3)cc2c1 | – | 32 | – | – | –
CC(C)c1ccc(OCC(=O)NNC(=S)NC(=O)c2cc3ccc(Cl)cc3[nH]2)cc1 | < 50 | 32 | – | – | –
CC(C)c1ccc(OCC(=O)NNC(=S)NC(=O)c2ccc(Br)o2)cc1 | 40 | > 128 | – | – | MIC (Staphylococcus aureus [10]): 0.0625 µg/mL; fractional inhibitory concentration index (FICI) (Staphylococcus aureus [6]): 0.375; fractional inhibitory concentration index (FICI) (Staphylococcus aureus [7]): 0.516
CC(C)c1ccc(OCC(=O)NNC(=S)NC(=O)c2c[nH]c3ccccc23)cc1 | 90 | > 128 | – | – | MIC (Staphylococcus aureus [5]): 0.0625 µg/mL; fractional inhibitory concentration index (FICI) (Staphylococcus aureus [6]): 0.5

SMILES | IC50 [1] [µM] | MTC (HepG2) [µg/mL] | MIC (Staphylococcus aureus [2]) [µg/mL] | IC50 [9] [µM] | other results
CC(C)c1ccc(OCC(=O)NNC(=S)NC(=O)Cc2ccco2)cc1 | – | 32 | – | 25 | –
Cc1ccc(C(=O)NC(=S)NNC(=O)COc2ccc(C(C)C)cc2)o1 | 105 | > 128 | – | – | fractional inhibitory concentration index (FICI) (Staphylococcus aureus [3]): 0.5; MIC (Staphylococcus aureus [4]): 0.0312 µg/mL; fractional inhibitory concentration index (FICI) (Staphylococcus aureus [7]): 0.53
CC(C)c1ccc(OCC(=O)NNC(=S)NC(=O)c2cccnc2)cc1 | 160 | > 256 | – | – | –
Cc1ccoc1C(=O)NC(=S)NNC(=O)COc1ccc(C(C)C)cc1 | 150 | > 128 | – | – | –
CC(C)c1ccc(OCC(=O)NNC(=S)NC(=O)c2cccs2)cc1 | 25 | > 256 | 64 (≈ 170 µM) | 250 | –
CC(C)c1ccc(OCC(=O)NNC(=S)NC(=O)c2cc3ccccc3[nH]2)cc1 | 0.5 | > 256 | – | – | MIC (Staphylococcus aureus [11]): 0.0625 µg/mL; fractional inhibitory concentration index (FICI) (Staphylococcus aureus [12]): 0.56
CC(C)c1ccc(OCC(=O)NNC(=S)NC(=O)c2cc3ccccc3n2C)cc1 | 50 | > 256 | – | – | –
CC(C)c1ccc(OCC(=O)NNC(=S)NC(=O)c2ccc(-c3ccccc3)o2)cc1 | 50 | 64 | 64 (≈ 146 µM) | 40 | –
CC(C)c1ccc(OCC(=O)NNC(=S)NC(=O)/C=C/c2ccco2)cc1 | 32 | > 256 | – | – | –
CC(C)c1ccc(OCC(=O)NNC(=S)NC(=O)c2cc3ccccc3s2)cc1 | 100 | 512 | – | – | –
CC(C)c1ccc(OCC(=O)NNC(=S)NC(=O)c2cnco2)cc1 | 50 | 64 | – | – | –
CC(C)c1ccc(OCC(=O)NNC(=S)NC(=O)c2coc3ccccc23)cc1 | 25 | 128 | 128 (≈ 311 µM) | > 250 | –
CC(C)c1ccc(OCC(=O)NNC(=S)NC(=O)c2ccno2)cc1 | > 500 | > 128 | – | – | –
Cc1cc(/C=C(/C#N)C(=O)Nc2cccc(Br)c2)c(C)n1-c1ccc(C(=O)O)cc1 | 175 | 25 | 32 (≈ 68.9 µM) | 100 | –
CC(C)c1ccc(OCC(=O)NNC(=S)NC(=O)c2ccsc2)cc1 | 395 | > 256 | – | – | –
